The source made the active and inactive calls. The calls are words filed in the database; no cut-off is given here.
What was measured:
[1] = system: Staphylococcus aureus; assay: Antibacterial activity against methicillin-resistant Staphylococcus aureus ATCC 33591 assessed as change in bacterial burden at 2.5 mg/liter after 4 hrs; assay type: functional
Outline: (§1)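 In vitro kinetic model: spinner flask with 0.45-μm filter and prefilter, stirred, M-H broth at 37°C, starting inoculum approx. 5 × 10⁵ CFU/ml. Single initial drug dose of 1.0 to 40 mg/liter, with flow set to give a half-life of approx. 8 h. Viable counts at 0, 2, 4, 6, 8, 12 and 24 h. Duplicate runs per strain and concentration.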

[2] = system: Staphylococcus aureus; assay: Antibacterial activity against methicillin-resistant Staphylococcus aureus ATCC 33591 assessed as change in bacterial burden at 10 mg/liter after 12 hrs; assay type: functional; outline: as §1
[3] = Half life in in vitro kinetic model containing Mueller-Hinton broth and bacteria; assay type: physicochemical; settings: in vitro kinetic model with bacteria
Outline: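 Drug levels in kinetic-model samples measured by agar-well diffusion bioassay with Bacillus stearothermophilus ATCC 3032: 24 h prediffusion at 22°C, then overnight at 55°C; samples and standards in triplicate; detection limit 1 mg/liter.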

[4] = system: Staphylococcus aureus; assay: Antibacterial activity against methicillin-susceptible Staphylococcus aureus ATCC 13709 assessed as change in bacterial burden at 2.5 mg/liter after 4 hrs; assay type: functional
[5] = system: Staphylococcus aureus; assay: Antibacterial activity against methicillin-susceptible Staphylococcus aureus ATCC 13709 assessed as bacterial killing at 0.5 to 50 times MIC after 24 hrs in presence of 50% human serum; assay type: functional, organism-based
[6] = system: Staphylococcus aureus; assay: Antibacterial activity against methicillin-susceptible Staphylococcus aureus ATCC 13709 assessed as change in bacterial burden at 10 mg/liter after 8 hrs; assay type: functional
[7] = Ratio of AUC in in vitro kinetic model containing Mueller-Hinton broth and methicillin-susceptible Staphylococcus aureus ATCC 13709 to MIC for methicillin-susceptible Staphylococcus aureus ATCC 13709 in bacterial killing stage; assay type: functional
[8] = system: Staphylococcus aureus; assay: Antibacterial activity against methicillin-resistant Staphylococcus aureus ATCC 33591 assessed as change in bacterial burden at 20 mg/liter after 2 hrs; assay type: functional; outline: as §1
[9] = system: Staphylococcus aureus; assay: Antibacterial activity against methicillin-susceptible Staphylococcus aureus ATCC 13709 assessed as bacterial killing at 0.5 to 50 times MIC after 24 hrs; assay type: functional
Outline: (§2)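 Static time-kill in M-H broth, in M-H broth with 40 g/liter fatty-acid-free purified human albumin, or in M-H broth with inactivated 50% human serum. Inoculum approx. 5 × 10⁵ CFU/ml, drug at 0.5, 1, 2.5, 5, 10, 25 and 50× MIC, 37°C. Samples at 0, 3, 6, 12 and 24 h plated on blood agar, counted after 24 h. Detection limit 5 × 10¹ CFU/ml. Run in duplicate.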

[10] = system: Staphylococcus aureus; assay: Antibacterial activity against methicillin-resistant Staphylococcus aureus ATCC 33591 assessed as bacterial killing at 10 times MIC after 24 hrs in MH-broth; assay type: functional, organism-based
Outline: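 Strain diluted in M-H broth to approx. 10⁵ CFU/ml and grown 6 h into log phase, then split. Broth tubes got drug at 10× MIC directly. PBS tubes were transferred to PBS and held 3 h more, then dosed at 10× MIC. Growth controls were run in each medium. Viable counts at 0, 3, 6, 9, 12 and 24 h. Run in duplicate.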

[11] = system: Staphylococcus aureus; assay: Antibacterial activity against methicillin-resistant Staphylococcus aureus ATCC 33591 assessed as change in bacterial burden at 5 mg/liter after 6 hrs; assay type: functional; outline: as §1
[12] = system: Staphylococcus aureus; assay: Antibacterial activity against methicillin-resistant Staphylococcus aureus ATCC 33591 assessed as change in bacterial burden at 5 mg/liter after 2 hrs; assay type: functional; outline: as §1
[13] = system: Staphylococcus aureus; assay: Antibacterial activity against methicillin-susceptible Staphylococcus aureus ATCC 13709 assessed as change in bacterial burden at 1 mg/liter after 2 hrs; assay type: functional
[14] = system: Staphylococcus aureus; assay: Antibacterial activity against methicillin-susceptible Staphylococcus aureus ATCC 13709 assessed as bacterial regrowth at 40 mg/liter Cmax; assay type: functional, organism-based
[15] = system: Staphylococcus aureus; assay: Antibacterial activity against methicillin-resistant Staphylococcus aureus ATCC 33591 assessed as change in bacterial burden at 10 mg/liter after 6 hrs; assay type: functional; outline: as §1
[16] = system: Staphylococcus aureus; assay: Antibacterial activity against methicillin-susceptible Staphylococcus aureus ATCC 13709 assessed as change in bacterial burden at 10 mg/liter after 12 hrs; assay type: functional
[17] = system: Staphylococcus aureus; assay: Antibacterial activity against methicillin-susceptible Staphylococcus aureus ATCC 13709 assessed as change in bacterial burden at 20 mg/liter after 24 hrs; assay type: functional
[18] = system: Staphylococcus aureus; assay: Antibacterial activity against methicillin-resistant Staphylococcus aureus ATCC 33591 assessed as bacterial killing at 50 times MIC after 24 hrs; assay type: functional, organism-based; outline: as §2
[19] = system: Staphylococcus aureus; assay: Antibacterial activity against methicillin-susceptible Staphylococcus aureus ATCC 13709 assessed as change in bacterial burden at 40 mg/liter after 4 hrs; assay type: functional
[20] = system: Staphylococcus aureus; assay: Antibacterial activity against methicillin-resistant Staphylococcus aureus ATCC 33591 assessed as change in bacterial burden at 10 mg/liter after 24 hrs; assay type: functional; outline: as §1
[21] = system: Staphylococcus aureus; assay: Antibacterial activity against methicillin-susceptible Staphylococcus aureus ATCC 13709 assessed as change in bacterial burden at 10 mg/liter after 6 hrs; assay type: functional; outline: as §1
[22] = system: Staphylococcus aureus; assay: Antibacterial activity against methicillin-resistant Staphylococcus aureus ATCC 33591 assessed as change in bacterial burden at 20 mg/liter after 4 hrs; assay type: functional; outline: as §1
[23] = system: Staphylococcus aureus; assay: Antibacterial activity against methicillin-susceptible Staphylococcus aureus ATCC 13709 assessed as change in bacterial burden at 5 mg/liter after 2 hrs; assay type: functional
[24] = system: Staphylococcus aureus; assay: Antibacterial activity against methicillin-susceptible Staphylococcus aureus ATCC 13709 assessed as bacterial killing at 10 times MIC after 6 hrs in MH-broth; assay type: functional, organism-based
[25] = system: Staphylococcus aureus; assay: Antibacterial activity against methicillin-resistant Staphylococcus aureus ATCC 33591 assessed as change in bacterial burden at 2.5 mg/liter after 12 hrs; assay type: functional; outline: as §1
[26] = system: Staphylococcus aureus; assay: Antibacterial activity against methicillin-resistant Staphylococcus aureus ATCC 33591 assessed as change in bacterial burden at 2.5 mg/liter after 8 hrs; assay type: functional; outline: as §1
[27] = system: Staphylococcus aureus; assay: Antibacterial activity against methicillin-susceptible Staphylococcus aureus ATCC 13709 assessed as change in bacterial burden at 20 mg/liter after 6 hrs; assay type: functional; outline: as §1
[28] = system: Staphylococcus aureus; assay: Antibacterial activity against methicillin-resistant Staphylococcus aureus ATCC 33591 assessed as change in bacterial burden at 2.5 mg/liter after 6 hrs; assay type: functional; outline: as §1
[29] = system: Staphylococcus aureus; assay: Antibacterial activity against methicillin-susceptible Staphylococcus aureus ATCC 13709 assessed as change in bacterial burden at 2.5 mg/liter after 24 hrs; assay type: functional; outline: as §1
[30] = system: Staphylococcus aureus; assay: Antibacterial activity against methicillin-susceptible Staphylococcus aureus ATCC 13709 assessed as change in bacterial burden at 5 mg/liter after 6 hrs; assay type: functional
[31] = system: Staphylococcus aureus; assay: Antibacterial activity against methicillin-susceptible Staphylococcus aureus ATCC 13709 assessed as change in bacterial burden at 20 mg/liter after 8 hrs; assay type: functional; outline: as §1
[32] = system: Staphylococcus aureus; assay: Antibacterial activity against methicillin-susceptible Staphylococcus aureus ATCC 13709 assessed as change in bacterial burden at 2.5 mg/liter after 6 hrs; assay type: functional
[33] = system: Staphylococcus aureus; assay: Antibacterial activity against methicillin-resistant Staphylococcus aureus ATCC 33591 assessed as change in bacterial burden at 20 mg/liter after 8 hrs; assay type: functional; outline: as §1
[34] = system: Staphylococcus aureus; assay: Antibacterial activity against methicillin-susceptible Staphylococcus aureus ATCC 13709 assessed as change in bacterial burden at 10 mg/liter after 24 hrs; assay type: functional; outline: as §1

CCCCCCCCCCNCCN[C@@]1(C)C[C@H](O[C@H]2[C@H](Oc3c4cc5cc3Oc3ccc(cc3Cl)[C@@H](O)[C@@H](NC(=O)[C@@H](CC(C)C)NC)C(=O)N[C@@H](CC(N)=O)C(=O)N[C@H]5C(=O)N[C@H]3C(=O)N[C@H](C(=O)N[C@H](C(=O)O)c5cc(O)c(CNCP(=O)(O)O)c(O)c5-c5cc3ccc5O)[C@H](O)c3ccc(c(Cl)c3)O4)O[C@H](CO)[C@@H](O)[C@@H]2O)O[C@@H](C)[C@H]1O [TELAVANCIN]
deltalog10CFU/ml [1]: -1.7
deltalog10CFU/ml [2]: -5.1
half-life [3]: 8 h
deltalog10CFU/ml [4]: -1.6
Activity [5]: Active
deltalog10CFU/ml [6]: -4.3
RatioAUC/MIC [7]: 404
deltalog10CFU/ml [8]: -1
LCK [9]: >3
Activity [10]: Active
deltalog10CFU/ml [11]: -3.1
deltalog10CFU/ml [12]: -0.9
deltalog10CFU/ml [13]: -0.8
Activity [14]: Active
deltalog10CFU/ml [15]: -3
deltalog10CFU/ml [16]: -4.5
deltalog10CFU/ml [17]: -4.6
Activity [18]: Active
deltalog10CFU/ml [19]: -2.8
deltalog10CFU/ml [20]: -5.1
deltalog10CFU/ml [21]: -3.3
deltalog10CFU/ml [22]: -2.1
deltalog10CFU/ml [23]: -1.2
Activity [24]: Active
deltalog10CFU/ml [25]: -4.2
deltalog10CFU/ml [26]: -3.2
deltalog10CFU/ml [27]: -3.9
deltalog10CFU/ml [28]: -2.7
deltalog10CFU/ml [29]: -2.9
deltalog10CFU/ml [30]: -3.4
deltalog10CFU/ml [31]: -4.6
deltalog10CFU/ml [32]: -2.6
deltalog10CFU/ml [33]: -3.5
deltalog10CFU/ml [34]: -4.5

From ChEMBL document CHEMBL1154419, “Pharmacodynamic effects of telavancin against methicillin-resistant and methicillin-susceptible Staphylococcus aureus strains in the presence of human albumin or serum and in an in vitro kinetic model” (Antimicrob Agents Chemother, 2007)
